The values below come from PMC6452901 (Nature biomedical engineering, 2019).

For one data set, the target named is T1, murine Granzyme B (Mus musculus, UniProt P04187).
T1 sequence (P04187 21-247): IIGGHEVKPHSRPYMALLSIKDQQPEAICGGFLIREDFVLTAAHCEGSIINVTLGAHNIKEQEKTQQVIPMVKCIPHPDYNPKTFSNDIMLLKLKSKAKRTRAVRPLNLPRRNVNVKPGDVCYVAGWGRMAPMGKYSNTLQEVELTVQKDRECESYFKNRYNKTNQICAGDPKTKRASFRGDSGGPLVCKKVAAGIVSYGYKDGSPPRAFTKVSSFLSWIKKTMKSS
Description: In vitro protease cleavage assay of nanosensors with recombinant GzmB. The format is biochemical. The essentials:
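Candidate GzmB substrates (6–12-mer, Ile at P4, Asp at P1) were conjugated to iron-oxide nanoparticles. They were incubated with recombinant GzmB in PBS + 1% BSA at 37 °C with fluorescence monitoring. Fluorescence traces were fitted to compare initial cleavage velocities.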

The subject of data set [1] is skin allograft (BALB/c donor). Description: Skin allograft rejection under tacrolimus immunosuppression. The format is in vivo, C57BL/6 mice. The conditions noted are these: 2 mg/kg I.P.; treated PODs 7, 12 n = 6; untreated POD 7 n = 8. The method in brief:
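Allograft recipients received tacrolimus 2 mg/kg i.p. or saline daily from POD −1 to POD 7, plus doses on PODs 9 and 11. FITC-labelled nanosensors (10 nmol by peptide) were given before transplant (POD −4) and on PODs 7 and 12, followed by 90-min urine collection. Urinary FITC was bead-purified with anti-FITC, converted to percent injected dose, and expressed as fold over pre-transplant; unpaired two-sided t-test.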

Data set [2] relates to GzmB activity in skin allograft. Description: Urinary prediction of acute rejection in skin graft mice. Format: in vivo, C57BL/6 mice. The conditions noted are these: FITC-labelled, 10 nmol by peptides, urine collected for 90 minutes, n = 6. The method in brief:
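This was a paired design in C57BL/6 recipients of BALB/c tail-skin grafts. FITC-labelled nanosensors (10 nmol by peptide) were dosed at POD −4 and at post-transplant days, and mice voided over plates for 90 min. Urinary FITC was captured on anti-FITC magnetic beads and quantified against a free-FITC ladder. Values were volume-normalised to percent injected dose, scaled to pre-transplant mean and variance; one-way ANOVA with Dunnett post-test.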

For data set [3], the target named is T2, GzmB (Mus musculus, UniProt P04187).
T2 sequence (P04187 21-247): T1 sequence (P04187 21-247)
Description: Tracking of cleaved fragments after in vivo GzmB cleavage. The conditions noted are these: POD 7, VT750-labelled, 10 nmol by peptides, 90 minutes post administration, tissue homogenates. Details: species or system C57BL/6 mice.

Data set [4] concerns skin allograft and isograft. The format is in vivo, C57BL/6 mice. The conditions noted are these: POD 7 (peak), i.v., surface-labeled, mice with both grafts, n = 5.
In data set [5] the test system is membrane attack complex (MAC). As to the kind of experiment: ELISA of membrane attack complex. Details: species or system human. The conditions noted are these: serum samples, MicroVue CH50 Eq EIA, after 1 hour, n = 3. The essentials:
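Human control serum was mixed with activity nanosensors, and complement was triggered with heat-aggregated gamma globulin. Fluorescence was read for 1 h, then supernatants were assayed for membrane attack complex by CH50-equivalent EIA, which is proportional to CH50 U. Data are means ± s.e.m., n = 3, compared by one-way ANOVA with Tukey post-test.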
(In general: ELISA stands for enzyme-linked immunosorbent assay.)

A short description of the next data set: Immunogenicity study. Format: in vivo, C57BL/6 mice. Conditions: 10 nmol I.P., with or without complete Freund's adjuvant, total serum IgG, n = 3. The method in brief: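 On day 0, C57BL/6 mice received a single i.p. dose in one of five arms: free GzmB substrate peptide (10 nmol), nanosensors (10 nmol by peptide), nanosensors plus complete Freund's adjuvant, chicken ovalbumin (100 μg) plus CFA, or saline. Serum came from retro-orbital blood, was spun at 3,500 G for 5 min and stored at −80°C. Total IgG was then quantified by immunoassay.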

The nature of data set [6]: Clearance of residual urine fluorescence after a single injection. Conditions: n = 3. The format is in vivo, mice.
Data set [7] deals with T2, GzmB. As to the kind of experiment: In vivo GzmB activity imaging with NIR activatable probe. Conditions: 10 nmol by peptide, organs excised at 24 hours. Details: species or system C57BL/6 mice.

Regarding AIEFD|SG, the “initial cleavage velocity by recombinant GzmB” value at murine Granzyme B (library of 13 candidate substrates conjugated to IONPs, n = 4) is on record as “highest initial cleavage velocity”.

As for `C=CC[C@@H]1/C=C(\C)C[C@H](C)C[C@H](OC)[C@H]2O[C@@](O)(C(=O)C(=O)N3CCCC[C@H]3C(=O)O[C@H](/C(C)=C/[C@@H]3CC[C@@H](O)[C@H](OC)C3)[C@H](C)[C@@H](O)CC1=O)[C@H](C)C[C@@H]2OC` [Tacrolimus], the “nanosensor urine signals of treated versus untreated allograft mice” value in [1] is listed as “blunted compared to untreated mice”.

In the case of (FITC)AIEFDSGc [activity nanosensors], the “post-graft urine signals from allograft recipients versus pre-graft baseline” value in data set [2] is listed as “significantly elevated as early as POD 5”. The “activation (fluorescence) in samples that contained recombinant GzmB” value on murine Granzyme B (saline, plasma or serum samples spiked with GzmB, 6 nM by NP, 300 nM by peptide, 37 °C, 60 minutes) is reported as “markedly activated”. Besides, in the data set with GzmB [3], the “fluorescence in kidneys, allograft compared to isograft mice” value came to 3 fold. Besides, the “signal increase in skin allograft over skin isograft” value in data set [4] was determined as 4 fold. For the same molecule, the “MAC formation (complement activation by a foreign surface)” value in data set [5] is reported as “no elevation in MAC formation”. The “induction of neutralizing antibodies” value in “Immunogenicity study” is on record as “do not induce neutralizing antibodies”. Also, the “time to full clearance of residual urinary fluorescence” value in data set [6] is given as no more than 2 days.

For the molecule kGGsIEFDSGGGs{PRA}c [activatable probe], the “probe activation in tissues, allograft versus isograft mice” value on GzmB [7] is reported as “significantly increased in allograft skin but statistically equivalent in all major organs”.
